According to article PMC3790647 (Clinical cancer research : an official journal of the …, 2013):

Columns and labels:
[1] = test system: rodent and human cancer cell lines; details: large variety of cell lines; ref Investigator’s Brochure, version 5, 2010; cited from earlier work
[2] = test system: patients with advanced solid tumors; test: Safety and tolerability, first-in-human dose escalation; assay type: in vivo; details: for Total number of AEs at each dose level: treatment-related clinical AEs
Method in brief: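 Open-label 3+3 escalation: oral once-daily dosing on days 1–5 every 14 days at 100, 200, 400, 600 and 800 mg, with 3–6 patients per level and 4 cycles. Adverse events were graded by NCI-CTC-AE v3.0 from first dose to 30 days after last dose. DLTs were assessed over the first 14 days. Evaluable patients had five consecutive doses plus safety evaluations over nine days.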

HeLa cells = details: ref Investigator’s Brochure, version 5, 2010; cited from earlier work
histone H4 acetylation = test: Histone H4 acetylation in PBMC by Western blotting; assay type: in vivo, human; details: 800 mg dose level
[3] = first 4 treatment cycles, 68 cycles

For `CN(C)Cc1ccc(S(=O)(=O)n2ccc(/C=C/C(=O)NO)c2)cc1` [resminostat], the “Concentrations that inhibit proliferation” value [1] is listed as “sub-to-low micromolar”, the “Dysgeusia, treatment-related, patients by maximum grade” value (shortened to “Dysgeusia, treatment-related, patients”) ([2]; 100 mg (N=3), grade 1) is listed as 1 and the “Fatigue, treatment-related, patients by maximum grade” value (“Fatigue, treatment-related, patients” below) ([2]; 100 mg (N=3), grade 1) is listed as 1. The “Total number of AEs at each dose level” value ([2]; 100 mg (N=3)) was 2, the “Nausea, treatment-related, patients by maximum grade” value (from here on “Nausea, treatment-related, patients”) ([2]; 200 mg (N=3), grade 1) was 1 and the “ALT increase, treatment-related, patients by maximum grade” value (from here on “ALT increase, treatment-related”) ([2]; 200 mg (N=3), grade 2) was 1. For the same molecule, the “Total number of AEs at each dose level” value ([2]; 200 mg (N=3)) was 2, the “Arrhythmia, treatment-related, patients by maximum grade” value ([2]; 400 mg (N=3), grade 1) was 1 and the “Thrombocytopenia, treatment-related, patients by maximum grade” value ([2]; 400 mg (N=3), grade 1) was 1. For the same molecule, the “Nausea, treatment-related, patients” value ([2]; 400 mg (N=3), grade 2) was 2, the “Total number of AEs at each dose level” value ([2]; 400 mg (N=3)) was 4 and the “Anorexia, treatment-related, patients by maximum grade” value (from here on “Anorexia, treatment-related, patients”) ([2]; 600 mg (N=3), grade 1) was 1. The “Depression, treatment-related, patients by maximum grade” value ([2]; 600 mg (N=3), grade 1) was 1, the “Diarrhea, treatment-related, patients by maximum grade” value (“Diarrhea, treatment-related, patients” below) ([2]; 600 mg (N=3), grade 1) was 1 and the “Dysgeusia, treatment-related, patients” value ([2]; 600 mg (N=3), grade 1) was 1. The “Fatigue, treatment-related, patients” value ([2]; 600 mg (N=3), grade 1) was 1, the “Nausea, treatment-related, patients” value ([2]; 600 mg (N=3), grade 1) was 3 and the “Vomiting, treatment-related, patients by maximum grade” value (“Vomiting, treatment-related, patients” for short) ([2]; 600 mg (N=3), grade 1) was 2. For the same molecule, the “Anemia, treatment-related, patients by maximum grade” value ([2]; 600 mg (N=3), grade 2) was 1, the “Fatigue, treatment-related, patients” value ([2]; 600 mg (N=3), grade 2) was 1 and the “Anorexia, treatment-related, patients” value ([2]; 800 mg (N=7), grade 1) was 3. For the same molecule, the “Dysgeusia, treatment-related, patients” value ([2]; 800 mg (N=7), grade 1) was 1, the “Electrocardiogram QT prolongation, treatment-related, patients by maximum grade” value ([2]; 800 mg (N=7), grade 1) was 1 and the “Epistaxis, treatment-related, patients by maximum grade” value ([2]; 800 mg (N=7), grade 1) was 1. The “Fatigue, treatment-related, patients” value ([2]; 800 mg (N=7), grade 1) was 1, the “Hypokalemia, treatment-related, patients by maximum grade” value ([2]; 800 mg (N=7), grade 1) was 1 and the “Nausea, treatment-related, patients” value ([2]; 800 mg (N=7), grade 1) was 4. The “Vomiting, treatment-related, patients” value ([2]; 800 mg (N=7), grade 1) was 2, the “Weight decrease, treatment-related, patients by maximum grade” value (“Weight decrease, treatment-related” below) ([2]; 800 mg (N=7), grade 1) was 1 and the “AST increase, treatment-related, patients by maximum grade” value ([2]; 800 mg (N=7), grade 2) was 1. For the same molecule, the “Anorexia, treatment-related, patients” value ([2]; 800 mg (N=7), grade 2) was 1, the “Diarrhea, treatment-related, patients” value ([2]; 800 mg (N=7), grade 2) was 1 and the “Dysgeusia, treatment-related, patients” value ([2]; 800 mg (N=7), grade 2) was 1. The “Fatigue, treatment-related, patients” value ([2]; 800 mg (N=7), grade 2) was 3, the “Nausea, treatment-related, patients” value ([2]; 800 mg (N=7), grade 2) was 2 and the “Vomiting, treatment-related, patients” value ([2]; 800 mg (N=7), grade 2) was 2. The “Weight decrease, treatment-related” value ([2]; 800 mg (N=7), grade 2) was 1, the “ALT increase, treatment-related” value ([2]; 800 mg (N=7), grade 3) was 1 and the “Fatigue, treatment-related, patients” value ([2]; 800 mg (N=7), grade 3) was 1. For the same molecule, the “Nausea, treatment-related, patients” value ([2]; 800 mg (N=7), grade 3) was 1, the “Vomiting, treatment-related, patients” value ([2]; 800 mg (N=7), grade 3) was 1 and the “Evaluable patients sustaining a DLT” value ([2]; 800 mg dose level, first cycle) was 1 of 6. The “AST abnormalities, share of all administered cycles” value ([2]; 68 cycles) was 21%, the “Patients who omitted doses due to treatment-related AEs” value ([2]; N=19) was 21% and the “Patients who underwent dose reductions due to treatment-related AEs” value ([2]; N=19) was 21%. For the same molecule, the “ALT increase, treatment-related” value ([2]; Total (N=19), grade 1) was 2, the “AST increase, treatment-related, patients by maximum grade” value ([2]; Total (N=19), grade 1) was 1 and the “Anemia, treatment-related, patients by maximum grade” value ([2]; Total (N=19), grade 1) was 1. The “Anorexia, treatment-related, patients” value ([2]; Total (N=19), grade 1) was 4, the “Arrhythmia, treatment-related, patients by maximum grade” value ([2]; Total (N=19), grade 1) was 1 and the “Depression, treatment-related, patients by maximum grade” value ([2]; Total (N=19), grade 1) was 1. For the same molecule, the “Diarrhea, treatment-related, patients” value ([2]; Total (N=19), grade 1) was 1, the “Dysgeusia, treatment-related, patients” value ([2]; Total (N=19), grade 1) was 3 and the “Electrocardiogram QT prolongation, treatment-related, patients by maximum grade” value ([2]; Total (N=19), grade 1) was 1. The “Epistaxis, treatment-related, patients by maximum grade” value ([2]; Total (N=19), grade 1) was 1, the “Fatigue, treatment-related, patients” value ([2]; Total (N=19), grade 1) was 3 and the “Hypokalemia, treatment-related, patients by maximum grade” value ([2]; Total (N=19), grade 1) was 1. The “Nausea, treatment-related, patients” value ([2]; Total (N=19), grade 1) was 8, the “Thrombocytopenia, treatment-related, patients by maximum grade” value ([2]; Total (N=19), grade 1) was 1 and the “Vomiting, treatment-related, patients” value ([2]; Total (N=19), grade 1) was 4. For the same molecule, the “Weight decrease, treatment-related” value ([2]; Total (N=19), grade 1) was 1, the “Anorexia, treatment-related, patients” value ([2]; Total (N=19), grade 2) was 1 and the “Diarrhea, treatment-related, patients” value ([2]; Total (N=19), grade 2) was 1. The “Dysgeusia, treatment-related, patients” value ([2]; Total (N=19), grade 2) was 1, the “Fatigue, treatment-related, patients” value ([2]; Total (N=19), grade 2) was 4 and the “Nausea, treatment-related, patients” value ([2]; Total (N=19), grade 2) was 4. The “Vomiting, treatment-related, patients” value ([2]; Total (N=19), grade 2) was 2, the “Weight decrease, treatment-related” value ([2]; Total (N=19), grade 2) was 1 and the “Fatigue, treatment-related, patients” value ([2]; Total (N=19), grade 3) was 1. The “Nausea, treatment-related, patients” value ([2]; Total (N=19), grade 3) was 1, the “Vomiting, treatment-related, patients” value ([2]; Total (N=19), grade 3) was 1 and the “Grade 4 treatment-related adverse events” value ([2]; all dose levels) was “No grade 4 treatment-related adverse event”. The Treatment-related deaths ([2]; all dose levels) was “No treatment-related deaths”, the “Anemia regardless of causality, patients” value ([2]; all grades, N=19) was 89% and the “GGT elevation regardless of causality, patients” value ([2]; all grades, N=19) was 80%. The “Hypermagnesemia, patients” value ([2]; all grades, N=19) was 26%, the “Hypokalemia, patients” value ([2]; all grades, N=19) was 58% and the “Hyponatremia, patients” value ([2]; all grades, N=19) was 58%. The “Lymphopenia, patients” value ([2]; all grades, N=19) was 89%, the “Neutropenia, patients” value ([2]; all grades, N=19) was 21% and the “Grade 1-2 dysgeusia, patients” value ([2]; all patients (N=19)) was 21%. The “Patients with SAEs unrelated to treatment” value ([2]; all patients (N=19)) was 37%, the “Patients with treatment-related SAE” value ([2]; all patients (N=19)) was 11% and the “Treatment-related anorexia, irrespective of grade, patients” value ([2]; all patients (N=19)) was 26%. The “Treatment-related fatigue, irrespective of grade, patients” value ([2]; all patients (N=19)) was 42%, the “Treatment-related nausea, irrespective of grade, patients” value ([2]; all patients (N=19)) was 68% and the “Treatment-related vomiting, irrespective of grade, patients” value ([2]; all patients (N=19)) was 37%. For the same molecule, the “Number of treatment-related serious adverse events (SAE)” value ([2]; all patients (N=19), both patients in 800 mg cohort) was 3, the “Anorexia, irrespective of causality and grade, share of administered cycles” value [2, 3] was 31% and the “Fatigue, irrespective of causality and grade, share of administered cycles” value [2, 3] was 40%. The “Grade 3 fatigue, number of treatment cycles” value [2, 3] was 3 treatment cycles, the “Nausea, irrespective of causality and grade, share of administered cycles” value [2, 3] was 60% and the “Hypokalemia, patients” value ([2]; grade 1, N=19) was 47%. The “Hyponatremia, patients” value ([2]; grade 1, N=19) was 47%, the “Leukopenia, patients” value ([2]; grade 1-2, N=19) was 37% and the “Thrombocytopenia, patients” value ([2]; grade 1-2, N=19) was 37%. For the same molecule, the “Anemia regardless of causality, patients” value ([2]; grade 2, N=19) was 47%, the “Lymphopenia, patients” value ([2]; grade 2, N=19) was 42% and the “Anemia regardless of causality, patients” value ([2]; grade 3, N=19) was 11%. For the same molecule, the “GGT elevation, patients” value ([2]; grade 3, N=19) was 11%, the “Hypokalemia, patients” value ([2]; grade 3, N=19) was 11% and the “Hyponatremia, patients” value ([2]; grade 3, N=19) was 11%. The “Lymphopenia, patients” value ([2]; grade 3, N=19) was 21%, the “Maximum tolerated dose (MTD)” value ([2]; once-daily days 1-5 every 14 days, up to 800 mg) was “not reached” and the “Recommended phase II dose (RP2D)” value ([2]; orally once-daily on days 1-5 every 14 days) was 600 mg. For the same molecule, the “Induction of histone H3 hyperacetylation and endogenous p21waf1” value (HeLa cells) was “dose-dependent induction” and the “Median increase of histone H4 acetylation level” value (histone H4 acetylation) was 10 fold.
